{"source": "ChEMBL document CHEMBL3045504", "about": "“Activity of 1,4-benzoquinones against formosan subterranean termites (Coptotermes formosanus)” (2008)", "assay_type_in_all_cases": "functional", "key": {"Coptotermes formosanus [1]": {"test_system": "Coptotermes formosanus", "assay": "Antifeedant activity against Coptotermes formosanus placed on 0.5 % wt/wt compound treated filter paper assessed as filter paper consumption measured 21 days post compound exposure (reference value: 113.2 +/- 11.9 mg)"}, "Coptotermes formosanus [2]": {"test_system": "Coptotermes formosanus", "assay": "Termiticidal activity against Coptotermes formosanus placed on 0.001 % wt/wt compound treated filter paper assessed as termite mortality measured 9 days post compound exposure", "how_it_was_run": "(§1)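 Treated filter paper disks moistened with 100 µL water; 20 C. formosanus workers (third instar or greater) plus 1 soldier per dish from field colonies kept on spruce, ca. 100% RH, 26.6 °C. Daily mortality scored for 3 weeks; cumulative percent mortality from four replicates, each a different colony; water-only controls; ANOVA, protected Fisher LSD (P < 0.05) after arcsine square-root transform.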"}, "Coptotermes formosanus [3]": {"test_system": "Coptotermes formosanus", "assay": "Termiticidal activity against Coptotermes formosanus placed on 0.1 % wt/wt compound treated filter paper assessed as termite mortality measured 9 days post compound exposure", "how_it_was_run": "as §1"}, "Coptotermes formosanus [4]": {"test_system": "Coptotermes formosanus", "assay": "Antifeedant activity against Coptotermes formosanus placed on 0.01 % wt/wt compound treated filter paper assessed as filter paper consumption measured 21 days post compound exposure (reference value: 113.2 +/- 11.9 mg)"}, "Coptotermes formosanus [5]": {"test_system": "Coptotermes formosanus", "assay": "Termiticidal activity against Coptotermes formosanus placed on 0.001 % wt/wt compound treated filter paper assessed as termite mortality measured 21 days post compound exposure", "how_it_was_run": "as §1"}, "Coptotermes formosanus [6]": {"test_system": "Coptotermes formosanus", "assay": "Termiticidal activity against Coptotermes formosanus placed on 0.01 % wt/wt compound treated filter paper assessed as termite mortality measured 11 days post compound exposure", "how_it_was_run": "as §1"}, "Coptotermes formosanus [7]": {"test_system": "Coptotermes formosanus", "assay": "Termiticidal activity against Coptotermes formosanus placed on 0.05 % wt/wt compound treated filter paper assessed as termite mortality measured 17 days post compound exposure", "how_it_was_run": "as §1"}, "Coptotermes formosanus [8]": {"test_system": "Coptotermes formosanus", "assay": "Antifeedant activity against Coptotermes formosanus placed on 0.001 % wt/wt compound treated filter paper assessed as filter paper consumption measured 21 days post compound exposure (reference value: 113.2 +/- 11.9 mg)"}, "Coptotermes formosanus [9]": {"test_system": "Coptotermes formosanus", "assay": "Termiticidal activity against Coptotermes formosanus placed on 0.5 % wt/wt compound treated filter paper assessed as termite mortality measured 21 days post compound exposure", "how_it_was_run": "as §1"}, "Coptotermes formosanus [10]": {"test_system": "Coptotermes formosanus", "assay": "Termiticidal activity against Coptotermes formosanus placed on 0.05 % wt/wt compound treated filter paper assessed as termite mortality measured 9 days post compound exposure", "how_it_was_run": "as §1"}, "Coptotermes formosanus [11]": {"test_system": "Coptotermes formosanus", "assay": "Termiticidal activity against Coptotermes formosanus placed on 0.1 % wt/wt compound treated filter paper assessed as termite mortality measured 11 days post compound exposure", "how_it_was_run": "as §1"}, "Coptotermes formosanus [12]": {"test_system": "Coptotermes formosanus", "assay": "Termiticidal activity against Coptotermes formosanus placed on 0.01 % wt/wt compound treated filter paper assessed as termite mortality measured 21 days post compound exposure", "how_it_was_run": "as §1"}, "Coptotermes formosanus [13]": {"test_system": "Coptotermes formosanus", "assay": "Termiticidal activity against Coptotermes formosanus placed on 0.5 % wt/wt compound treated filter paper assessed as termite mortality measured 6 days post compound exposure", "how_it_was_run": "as §1"}, "Coptotermes formosanus [14]": {"test_system": "Coptotermes formosanus", "assay": "Termiticidal activity against Coptotermes formosanus placed on 0.001 % wt/wt compound treated filter paper assessed as termite mortality measured 11 days post compound exposure", "how_it_was_run": "as §1"}, "Coptotermes formosanus [15]": {"test_system": "Coptotermes formosanus", "assay": "Termiticidal activity against Coptotermes formosanus placed on 0.01 % wt/wt compound treated filter paper assessed as termite mortality measured 9 days post compound exposure", "how_it_was_run": "as §1"}, "Coptotermes formosanus [16]": {"test_system": "Coptotermes formosanus", "assay": "Termiticidal activity against Coptotermes formosanus placed on 0.001 % wt/wt compound treated filter paper assessed as termite mortality measured 17 days post compound exposure", "how_it_was_run": "as §1"}, "Coptotermes formosanus [17]": {"test_system": "Coptotermes formosanus", "assay": "Termiticidal activity against Coptotermes formosanus placed on 1 % wt/wt compound treated filter paper assessed as termite mortality measured 21 days post compound exposure"}, "Coptotermes formosanus [18]": {"test_system": "Coptotermes formosanus", "assay": "Termiticidal activity against Coptotermes formosanus placed on 0.05 % wt/wt compound treated filter paper assessed as termite mortality measured 11 days post compound exposure", "how_it_was_run": "as §1"}, "Coptotermes formosanus [19]": {"test_system": "Coptotermes formosanus", "assay": "Termiticidal activity against Coptotermes formosanus placed on 0.01 % wt/wt compound treated filter paper assessed as termite mortality measured 6 days post compound exposure", "how_it_was_run": "as §1"}, "Coptotermes formosanus [20]": {"test_system": "Coptotermes formosanus", "assay": "Antifeedant activity against Coptotermes formosanus placed on 0.1 % wt/wt compound treated filter paper assessed as filter paper consumption measured 21 days post compound exposure (reference value: 113.2 +/- 11.9 mg)"}, "Coptotermes formosanus [21]": {"test_system": "Coptotermes formosanus", "assay": "Termiticidal activity against Coptotermes formosanus placed on 0.5 % wt/wt compound treated filter paper assessed as termite mortality measured 17 days post compound exposure", "how_it_was_run": "as §1"}, "Coptotermes formosanus [22]": {"test_system": "Coptotermes formosanus", "assay": "Termiticidal activity against Coptotermes formosanus placed on 1 % wt/wt compound treated filter paper assessed as termite mortality measured 3 days post compound exposure"}, "Coptotermes formosanus [23]": {"test_system": "Coptotermes formosanus", "assay": "Termiticidal activity against Coptotermes formosanus placed on 0.001 % wt/wt compound treated filter paper assessed as termite mortality measured 13 days post compound exposure", "how_it_was_run": "as §1"}, "Coptotermes formosanus [24]": {"test_system": "Coptotermes formosanus", "assay": "Termiticidal activity against Coptotermes formosanus placed on 0.1 % wt/wt compound treated filter paper assessed as termite mortality measured 21 days post compound exposure", "how_it_was_run": "as §1"}, "Coptotermes formosanus [25]": {"test_system": "Coptotermes formosanus", "assay": "Termiticidal activity against Coptotermes formosanus placed on 0.1 % wt/wt compound treated filter paper assessed as termite mortality measured 17 days post compound exposure", "how_it_was_run": "as §1"}, "Coptotermes formosanus [26]": {"test_system": "Coptotermes formosanus", "assay": "Antifeedant activity against Coptotermes formosanus placed on 0.05 % wt/wt compound treated filter paper assessed as filter paper consumption measured 21 days post compound exposure (reference value: 113.2 +/- 11.9 mg)"}, "Coptotermes formosanus [27]": {"test_system": "Coptotermes formosanus", "assay": "Termiticidal activity against Coptotermes formosanus placed on 1 % wt/wt compound treated filter paper assessed as termite mortality measured 11 days post compound exposure"}, "Coptotermes formosanus [28]": {"test_system": "Coptotermes formosanus", "assay": "Termiticidal activity against Coptotermes formosanus placed on 0.1 % wt/wt compound treated filter paper assessed as termite mortality measured 6 days post compound exposure", "how_it_was_run": "as §1"}, "Coptotermes formosanus [29]": {"test_system": "Coptotermes formosanus", "assay": "Termiticidal activity against Coptotermes formosanus placed on 0.5 % wt/wt compound treated filter paper assessed as termite mortality measured 13 days post compound exposure", "how_it_was_run": "as §1"}, "Coptotermes formosanus [30]": {"test_system": "Coptotermes formosanus", "assay": "Termiticidal activity against Coptotermes formosanus placed on 0.05 % wt/wt compound treated filter paper assessed as termite mortality measured 21 days post compound exposure", "how_it_was_run": "as §1"}, "Coptotermes formosanus [31]": {"test_system": "Coptotermes formosanus", "assay": "Termiticidal activity against Coptotermes formosanus placed on 0.001 % wt/wt compound treated filter paper assessed as termite mortality measured 6 days post compound exposure", "how_it_was_run": "as §1"}, "Coptotermes formosanus [32]": {"test_system": "Coptotermes formosanus", "assay": "Termiticidal activity against Coptotermes formosanus placed on 0.05 % wt/wt compound treated filter paper assessed as termite mortality measured 13 days post compound exposure", "how_it_was_run": "as §1"}, "Coptotermes formosanus [33]": {"test_system": "Coptotermes formosanus", "assay": "Termiticidal activity against Coptotermes formosanus placed on 0.1 % wt/wt compound treated filter paper assessed as termite mortality measured 13 days post compound exposure", "how_it_was_run": "as §1"}, "Coptotermes formosanus [34]": {"test_system": "Coptotermes formosanus", "assay": "Antifeedant activity against Coptotermes formosanus placed on 1 % wt/wt compound treated filter paper assessed as filter paper consumption measured 21 days post compound exposure (reference value: 15.9 +/- 10.4 mg)"}, "Coptotermes formosanus [35]": {"test_system": "Coptotermes formosanus", "assay": "Termiticidal activity against Coptotermes formosanus placed on 0.01 % wt/wt compound treated filter paper assessed as termite mortality measured 13 days post compound exposure", "how_it_was_run": "as §1"}, "Coptotermes formosanus [36]": {"test_system": "Coptotermes formosanus", "assay": "Termiticidal activity against Coptotermes formosanus placed on 0.5 % wt/wt compound treated filter paper assessed as termite mortality measured 11 days post compound exposure", "how_it_was_run": "as §1"}, "Coptotermes formosanus [37]": {"test_system": "Coptotermes formosanus", "assay": "Termiticidal activity against Coptotermes formosanus placed on 0.05 % wt/wt compound treated filter paper assessed as termite mortality measured 6 days post compound exposure", "how_it_was_run": "as §1"}, "Coptotermes formosanus [38]": {"test_system": "Coptotermes formosanus", "assay": "Termiticidal activity against Coptotermes formosanus placed on 0.5 % wt/wt compound treated filter paper assessed as termite mortality measured 9 days post compound exposure", "how_it_was_run": "as §1"}, "Coptotermes formosanus [39]": {"test_system": "Coptotermes formosanus", "assay": "Termiticidal activity against Coptotermes formosanus placed on 0.01 % wt/wt compound treated filter paper assessed as termite mortality measured 17 days post compound exposure", "how_it_was_run": "as §1"}}, "data": [{"smiles": "COC1=C(OC)C(=O)C(C)=C(C)C1=O", "note": "[Aurantiogliocladin]", "values": [{"measurement": "Activity", "setting": "Coptotermes formosanus [1]", "result": 52.4, "unit": "mg"}, {"measurement": "mortality", "setting": "Coptotermes formosanus [2]", "result": 0, "unit": "%"}, {"measurement": "mortality", "setting": "Coptotermes formosanus [3]", "result": 0, "unit": "%"}, {"measurement": "Activity", "setting": "Coptotermes formosanus [4]", "result": 86.6, "unit": "mg"}, {"measurement": "mortality", "setting": "Coptotermes formosanus [5]", "result": 0, "unit": "%"}, {"measurement": "mortality", "setting": "Coptotermes formosanus [6]", "result": 0, "unit": "%"}, {"measurement": "mortality", "setting": "Coptotermes formosanus [7]", "result": 0, "unit": "%"}, {"measurement": "Activity", "setting": "Coptotermes formosanus [8]", "result": 136.2, "unit": "mg"}, {"measurement": "mortality", "setting": "Coptotermes formosanus [9]", "result": 0, "unit": "%"}, {"measurement": "mortality", "setting": "Coptotermes formosanus [10]", "result": 0, "unit": "%"}, {"measurement": "mortality", "setting": "Coptotermes formosanus [11]", "result": 0, "unit": "%"}, {"measurement": "mortality", "setting": "Coptotermes formosanus [12]", "result": 1.7, "unit": "%"}, {"measurement": "mortality", "setting": "Coptotermes formosanus [13]", "result": 0, "unit": "%"}, {"measurement": "mortality", "setting": "Coptotermes formosanus [14]", "result": 0, "unit": "%"}, {"measurement": "mortality", "setting": "Coptotermes formosanus [15]", "result": 0, "unit": "%"}, {"measurement": "mortality", "setting": "Coptotermes formosanus [16]", "result": 0, "unit": "%"}, {"measurement": "mortality", "setting": "Coptotermes formosanus [17]", "result": 100, "unit": "%"}, {"measurement": "mortality", "setting": "Coptotermes formosanus [18]", "result": 0, "unit": "%"}, {"measurement": "mortality", "setting": "Coptotermes formosanus [19]", "result": 0, "unit": "%"}, {"measurement": "Activity", "setting": "Coptotermes formosanus [20]", "result": 107.7, "unit": "mg"}, {"measurement": "mortality", "setting": "Coptotermes formosanus [21]", "result": 0, "unit": "%"}, {"measurement": "mortality", "setting": "Coptotermes formosanus [22]", "result": 100, "unit": "%"}, {"measurement": "mortality", "setting": "Coptotermes formosanus [23]", "result": 0, "unit": "%"}, {"measurement": "mortality", "setting": "Coptotermes formosanus [24]", "result": 0, "unit": "%"}, {"measurement": "mortality", "setting": "Coptotermes formosanus [25]", "result": 0, "unit": "%"}, {"measurement": "Activity", "setting": "Coptotermes formosanus [26]", "result": 48.6, "unit": "mg"}, {"measurement": "mortality", "setting": "Coptotermes formosanus [27]", "result": 100, "unit": "%"}, {"measurement": "mortality", "setting": "Coptotermes formosanus [28]", "result": 0, "unit": "%"}, {"measurement": "mortality", "setting": "Coptotermes formosanus [29]", "result": 0, "unit": "%"}, {"measurement": "mortality", "setting": "Coptotermes formosanus [30]", "result": 5, "unit": "%"}, {"measurement": "mortality", "setting": "Coptotermes formosanus [31]", "result": 0, "unit": "%"}, {"measurement": "mortality", "setting": "Coptotermes formosanus [32]", "result": 0, "unit": "%"}, {"measurement": "mortality", "setting": "Coptotermes formosanus [33]", "result": 0, "unit": "%"}, {"measurement": "Activity", "setting": "Coptotermes formosanus [34]", "result": 0.1, "unit": "mg"}, {"measurement": "mortality", "setting": "Coptotermes formosanus [35]", "result": 0, "unit": "%"}, {"measurement": "mortality", "setting": "Coptotermes formosanus [36]", "result": 0, "unit": "%"}, {"measurement": "mortality", "setting": "Coptotermes formosanus [37]", "result": 0, "unit": "%"}, {"measurement": "mortality", "setting": "Coptotermes formosanus [38]", "result": 0, "unit": "%"}, {"measurement": "mortality", "setting": "Coptotermes formosanus [39]", "result": 0, "unit": "%"}]}]}
